Measured values: the RNAGym collection of RNA variant scans (doi:10.1126/science.aae0568)
Fewer inactive variants are shown than the library holds.

B1: tRNA (parent)
chain: GUUCCGUUGGCGUAAUGGUAACGCGUCUCCCUCCUAAGGAGAAGACUGCGGGUUCGAGUCCCGUACGGAACG

Variants of: B1
Experiment: yeast fitness relative to wild type (ratio to wild type); higher = fitter; tRNA-Arg(CCU), competitive growth, 37 C, YPD
Summary of the method: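 The tRNA-Arg(CCU) gene variants were made by chemical synthesis with a 3% per-site mutation rate at 69 sites and inserted at the native genomic locus of Saccharomyces cerevisiae. After pooling, the strains were competed in YPD at 37°C for 24 hours in six parallel replicates. Gene amplicons from the start population and each end population were read by 100-nucleotide paired-end sequencing, and Darwinian fitness relative to wild type was taken from genotype frequency changes. Genotypes needed ≥ 100 starting reads, and estimates < 0.5 were set to 0.5.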

Row | Variant | yeast fitness
1 | GUUCCGUUGGCCUAAUGGUAACGCGUCUUCCUCCUAAGGAGAAGACUGCGGGUUCGAUUCUCGUACGGAACG [G12C C29U G58U C61U] | ≤ 0.5
2 | GUUCCGUUGGCCUAAUGGUAACGCGUCUGCCUCCUAAGGAGAAGACUCCGGGUUCGAGUCCCGUACGGAACG [G12C C29G G48C] | ≤ 0.5
3 | GUUCCGUUGGCCUAAUGGUUACGCGUCUCCCUCCUAAGGAGAAGACUGCGGGUUCGAGUCCCGUACGGAACG [G12C A20U] | 0.75
4 | GUUCCGUUGGCCUAAUGGUAACGCGUAUCCCUCCUAGGGAGAAGACUGUGGGUUCGAGUCCCGUACGGAACG [G12C C27A A37G C49U] | ≤ 0.5
5 | GUUCCGUUGGCCUAAUGGUAAGACGUCUCCCUCCUAAGGAGAAGACUGCGGGUUAGAGUCCCGUACGGAACG [G12C C22G G23A C55A] | ≤ 0.5
6 | GUUCCGUUGGCCUAAUGGUAACGCGUCUCCCUCCUAAGGAGUAGACUGCGGGUUCGAGUCCCGUACGGAACG [G12C A42U] | 0.698
7 | GUUCCGUUGGCCUAAUGGUAACGCGUCUACCUCCUAAGGAGAAGUCUGCGGGUUCAAGUCCCGUACGGAACG [G12C C29A A45U G56A] | ≤ 0.5
8 | GUUCCGUUGGCCUAAUGGUUAAGCGUCUCCCUCCUAAGGAGAAGACUGCGGGUUCGAGUCCCGUACGGAACG [G12C A20U C22A] | 0.927
9 | GUUCCGUUGGCCUAAUGGUAACGCGUCUCCCUCCUCAGGAGAAGACUGCGGGUUCGAGUCCCGUACGGAACG [G12C A36C] | 0.518
10 | GUUCCGUUGGCCUAAUGGUCACGCGUCUCCCUCCUAAGGAGAAGACAGCGGGUUCGAGUCCCGUACGGAGCG [G12C A20C U47A A70G] | 0.755
11 | GUUCCGUUGGCCUAAUGGUAACGCGUGUCCCUCCUAAGGAGAAGACUGCGGGUUCGAAUCCCGUACGGAACG [G12C C27G G58A] | ≤ 0.5
12 | GUUCCGUUGGCCUAAUGGUACCGCGCCUCCCUCCUAAGGAGAAGACUGCGGGUUCGAGUAACGUACGGAACG [G12C A21C U26C C60A C61A] | ≤ 0.5
13 | GUUCCGUUGGCCUAAUGGUAACGUGUCUCCCUCCUAAGGAGAAGACUCCGGGUUCGAGUCCCGUACGACACG [G12C C24U G48C G68A A69C] | ≤ 0.5
14 | GUUCCGUUGGCCUAAUGGUAACGCGUCUCCCUCCUACGGUGAAGAUUGCGGGUUCGAGUCCCGUACGGAACG [G12C A37C A40U C46U] | 0.59
15 | GUUCCGUUGGCCUAAUGGUAACGCGUCUCCCUCCUAAGGAGAAGACUGCGGGUUCGAGUCCCGUACGGCUCG [G12C A69C A70U] | 0.688
16 | GUUCCGUUGGCCUAAUGGUACCGCGUCUCCCUCCUAAGGAGAAGACUGCGGGUUCGAGUACCGUACGGAACG [G12C A21C C60A] | ≤ 0.5
17 | GUUCCGUUGGCCUAAUGGUAACGCGUGUCGCUCCUAAGGAGAAGACUGCGGGUUCGAGUCCCGUACGGAACG [G12C C27G C30G] | ≤ 0.5
18 | GUUCCGUUGGCCUAAUGGUAUCGCGUCUCCCUCUUAAGGAGUAGACUGCGGGUUCGAGUCCCGAACGUAACG [G12C A21U C34U A42U U64A G68U] | ≤ 0.5
19 | GUUCCGUUGGCCUAAUGGUAACGCGUCUUCCUCCUAAGGAGAAGACUGCGAGUUCAAGUCCCCUACGGAACG [G12C C29U G51A G56A G63C] | 0.574

Row | Variant | yeast fitness
20 | GUUCCGUUGGCCUAAUGGUAAUGCGUCUCCCUCCUAAGGAGACGACUGCGGGUUCGAGUCCCGUACGGAACG [G12C C22U A43C] | 0.615
21 | GUUCCGUUGGCCUAAUGGUAACGCGUCUCCCUCCUAAGGAGAAGACUGCGGGUUCGAGUCCCGUGCGGAACG [G12C A65G] | 0.783
22 | GUUCCGUUGGCCUAAUGGUAACGCGUCUCCCUCCUAAGGAGAAGACUGCGGGUUCGAGUCCCGUCCGGAACG [G12C A65C] | 0.783
23 | GUUCCGUUGGCCUAAUGGUAACGGGUUUCCCUCCUAAGGAGAUGACUGCGGGUUCGAGUCCCGUACAGAACG [G12C C24G C27U A43U G67A] | ≤ 0.5
24 | GUUCCGUUGGCCUAAUGGUCACGCGUCUCCCAGCUAAGGAGAAGACUGCGGGUUCGAGUCCCGUACGGAACG [G12C A20C U32A C33G] | 0.536
25 | GUUCCGUUGGCCUAAUGGUAACGUGUCUCCCUCCUAAGGUGAAGACUGCGGGUUCGAGUCCCGUACGGAACG [G12C C24U A40U] | ≤ 0.5
26 | GUUCCGUUGGCCUAAUGGUAACGCGUCUCCCUCCUACGGUGAAGAUUGCGGGUUCGAGUCCCAUACGGAACG [G12C A37C A40U C46U G63A] | ≤ 0.5
27 | GUUCCGUUGGCCUAAUGGUAACGCGUCUCCCUCCUAAGGUGAAGACUCCGGGUUCGAGUCCCAUACGGAACG [G12C A40U G48C G63A] | ≤ 0.5
28 | GUUCCGUUGGCCUAAUGGUAACGCGUCUCCCUCCUCUGGAGAAGACUGCGGGUUCGAGUCCCGUACGGAACG [G12C A36C A37U] | ≤ 0.5
29 | GUUCCGUUGGCCUAAUGGUUAGGCGUCUCCCUCCUAAGGAGAAGACUGCAGGUUCGAGUCCCGUACGGAACG [G12C A20U C22G G50A] | ≤ 0.5
30 | GUUCCGUUGGCCUAAUGGUGACGCGUCUCCCUCUUAAGGAGAAGACUGGGGGUUCGAGUCCCGUACGGAACG [G12C A20G C34U C49G] | 0.711
31 | GUUCCGUUGGCCUAAUGGUAACGCGUCUGCCUCCUAAGGAGAAGACUGCGAGUUCGAGUCCCGUACGCAACG [G12C C29G G51A G68C] | ≤ 0.5
32 | GUUCCGUUGGCCUAAUGGUAAUGCGUCUCCCCCCUAAGGAGAAGACUGCGGGUUCGAGUCCCGUACGGAACG [G12C C22U U32C] | 0.692
33 | GUUCCGUUGGCCUAAUGGUAACGCGUCUCCCUCCUAGAGAGAAGUCUGCGGGUUCGAGUCCCGUACGGAGCG [G12C A37G G38A A45U A70G] | 0.567
34 | GUUCCGUUGGCCUAAUGGUAACGUGUCUCCCUCCUAAGGAGAAGACUGCGGGUUUGAGUCCCGUACGCAACG [G12C C24U C55U G68C] | 0.55
35 | GUUCCGUUGGCCUAAUGGUAACGCGUCUCCCUCCUAAGGAGAGGACUGCGGGUUCGAGUCCCAUACGGAACG [G12C A43G G63A] | 0.556
36 | GUUCCGUUGGCCUAAUGGUAACGGGUCUCCCUCCUAAGGAGAAGACUGCGGGUUCGAGUCCCGUACGGAACG [G12C C24G] | 0.622
37 | GUUCCGUUGGCCUAAUGGUUACGCGUCUCUCUCCUAAGGAGAAGACUGCGGGUUUGAGUCCCGUAUGGAACG [G12C A20U C30U C55U C66U] | 0.551
38 | GUUCCGUUGGCCUAAUGGUAACGGGUCUCCCUCCUAAGGAGAAGACUGCGCGUUCGAGUCCAGGACGGAACG [G12C C24G G51C C62A U64G] | 0.59
